The text below walks through data of ChEMBL document CHEMBL4400539, “Discovery of a Novel Chemotype of Histone Lysine Methyltransferase EHMT1/2 (GLP/G9a) Inhibitors: Rational Design, Synthesis, Biological Evaluation, and Co-crystal Structure” (J Med Chem, 2019).

Series [1] addresses T1, Histone-lysine N-methyltransferase EHMT2 (Homo sapiens) (UniProt Q96KQ7).
T1 sequence (whole entry): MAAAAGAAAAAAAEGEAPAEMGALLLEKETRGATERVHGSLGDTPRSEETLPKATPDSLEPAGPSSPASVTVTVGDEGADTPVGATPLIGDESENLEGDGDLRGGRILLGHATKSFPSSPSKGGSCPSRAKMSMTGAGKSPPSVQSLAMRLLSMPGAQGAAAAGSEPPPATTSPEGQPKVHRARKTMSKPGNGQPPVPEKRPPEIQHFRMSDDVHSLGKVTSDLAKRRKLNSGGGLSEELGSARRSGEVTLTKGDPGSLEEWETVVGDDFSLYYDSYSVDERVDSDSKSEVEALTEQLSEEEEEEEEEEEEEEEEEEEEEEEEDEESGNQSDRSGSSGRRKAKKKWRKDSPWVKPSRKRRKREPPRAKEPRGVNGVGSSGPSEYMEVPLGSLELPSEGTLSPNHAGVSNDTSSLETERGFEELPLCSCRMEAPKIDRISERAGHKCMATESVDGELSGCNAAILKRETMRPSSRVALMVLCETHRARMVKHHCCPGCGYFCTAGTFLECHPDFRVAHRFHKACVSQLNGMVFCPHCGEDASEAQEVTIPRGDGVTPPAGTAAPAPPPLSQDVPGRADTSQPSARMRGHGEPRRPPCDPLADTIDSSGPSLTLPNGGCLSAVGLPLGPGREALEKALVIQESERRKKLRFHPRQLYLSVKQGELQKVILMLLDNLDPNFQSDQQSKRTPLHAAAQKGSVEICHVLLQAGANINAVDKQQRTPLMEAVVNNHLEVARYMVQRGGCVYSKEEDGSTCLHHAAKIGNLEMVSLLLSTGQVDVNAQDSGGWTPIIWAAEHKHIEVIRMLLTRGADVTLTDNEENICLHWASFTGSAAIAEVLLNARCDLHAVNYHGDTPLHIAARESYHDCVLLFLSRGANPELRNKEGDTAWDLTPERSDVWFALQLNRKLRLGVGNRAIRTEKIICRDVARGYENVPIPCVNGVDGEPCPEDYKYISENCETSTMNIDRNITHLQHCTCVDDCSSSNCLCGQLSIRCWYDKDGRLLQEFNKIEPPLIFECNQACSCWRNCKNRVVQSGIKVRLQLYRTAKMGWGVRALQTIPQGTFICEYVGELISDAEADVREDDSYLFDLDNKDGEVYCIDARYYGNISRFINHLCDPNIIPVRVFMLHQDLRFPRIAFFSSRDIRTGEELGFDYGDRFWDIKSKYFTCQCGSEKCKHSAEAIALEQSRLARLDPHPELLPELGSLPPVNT
The series can be described thus: Inhibition of recombinant human G9a at 25 uM using biotinylated-Histone H3 peptide (1 to 21 residues) after 30 mins by AlphaLISA assay relative to control. Summed up:
(§1)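 G9a AlphaLISA at fixed 10 or 25 μM compound: human recombinant G9a 1 nM, 30 min preincubation, then biotinylated H3(1–21) 100 nM plus SAM 15 μM for 30 min at room temperature, pH 8.8 Tris buffer with 0.01% Tween-20; anti-H3K9me2 acceptor and streptavidin donor beads; percent of DMSO control.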
On the technique in general: Bead proximity is the source of the signal in Alpha formats.

The target of series [2] is T1, Histone-lysine N-methyltransferase EHMT2 (Homo sapiens). The series can be described thus: Inhibition of recombinant human G9a at 10 uM using biotinylated-Histone H3 peptide (1 to 21 residues) after 30 mins by AlphaLISA assay relative to control. An outline of the steps: as §1
Series [3] is described as follows: Apparent permeability of the compound after 24 hrs by PAMPA. The series is classed as ADME. For orientation: PAMPA measures passive passage across an artificial lipid membrane.
For series [4], the target named is T2, Histone-lysine N-methyltransferase EHMT2 (Homo sapiens, UniProt Q96KQ7).
T2 sequence (Q96KQ7 whole entry): T1 sequence (whole entry)
Put plainly: Competitive inhibition of recombinant human G9a using biotinylated-Histone H3 peptide (1 to 21 residues) as substrate at varying concentration after 30 mins in presence SAM by Lineweaver-Burk plot analysis.

Series [5] in a line: Cytotoxicity against human U343MG cells assessed as reduction in cell viability up to 5 uM after 72 hrs by MTT assay. The series is classed as cell-based. Summed up: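 MCF-7, MDA-MB-231 and U-343 cells exposed 24, 48 and 72 h to 0.05, 0.5, 5 and 50 μM compound; viability by MTT reduction to formazan versus vehicle; mean ± SD of at least three independent experiments.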
On the technique in general: Formazan colour is commonly taken as a measure of viable cells.

Take `COc1cc2c(cc1OCCCN1CCCC1)N=C(C1CCCCC1)CN=C2NC1CCN(C(C)C)CC1`: the results for the inhibition in series [1] and in series [2] were 98% and 97%, respectively. The Papp in series [3] turned out to be 4.8 ×10⁻⁷ cm/s. Besides, in series [4], the Ki came to 13.8 nM. For the same compound, in series [5], the Activity result is recorded as “Non-Toxic”.

Broadly, the inhibition is the drop in the measured response relative to a control, in per cent. Broadly, the Ki is the equilibrium dissociation constant of an inhibitor or competing ligand from its target.
